Test results as given in ChEMBL document CHEMBL3244330, “Structure--activity relationships of n-substituted dopamine and 2-amino-6,7-dihydroxy-1,2,3,4-tetrahydronaphthalene analogues: behavioral effects in lesioned and reserpinized mice” (J Med Chem, 1979).
Calls of active or inactive are those of the source. The calls are words filed in the database; no cut-off is given here.

How the values were obtained:
[1] = tested on: Mus musculus; assay: Postural effect on caudectomized Swiss albino mouse assessed as latency to onset time of asymmetric postural effect at 102.2 mg/kg, ip; assay type: functional, organism-based; parameters: dose 102.2 mg/kg
Procedure, shortened: (§1)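 Male Swiss albino Hale-Stoner mice with right caudectomy by suction, used if responsive to apomorphine 4 weeks post-lesion. Compound in 0.9% saline given ip, maximum 0.348 mmol/kg. 18 mice per compound in random groups of six, retested after 5–6 day intervals. Onset latency and duration of asymmetric posture recorded; mean ± SE from six animals.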

[2] = tested on: Mus musculus; assay: Postural effect on caudectomized Swiss albino mouse assessed as latency to onset time of asymmetric postural effect at 100.5 mg/kg, ip; assay type: functional, organism-based; parameters: dose 100.5 mg/kg
Procedure, shortened: (§2)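 Male Swiss albino Hale-Stoner mice with a right caudectomy made by suction. A lesion was accepted if the mouse responded to apomorphine 4 weeks after surgery. Compounds were dissolved in 0.9% saline and injected ip at random into groups of six, with a maximum dose of 0.348 mmol/kg. 18 mice were used per compound, and mice were retested after 5–6 day intervals. Onset and duration of the asymmetric posture are reported as mean ± SE from six animals.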

[3] = tested on: Mus musculus; assay: Postural effect on caudectomized Swiss albino mouse assessed as latency to onset time of asymmetric postural effect at 1 mg/kg, ip; assay type: functional; conditions: route intraperitoneal; procedure, shortened: as §2
[4] = tested on: Mus musculus; assay: Postural effect on caudectomized Swiss albino mouse assessed as time duration of asymmetric posture at 1 mg/kg, ip; assay type: functional; conditions: route intraperitoneal; procedure, shortened: as §2
[5] = tested on: Mus musculus; assay: Reversal of reserpine-induced catalepsy in ip dosed Swiss albino (CD1) mouse; assay type: functional
Procedure, shortened: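 Male Swiss albino CD1 mice, 5 weeks old, got reserpine 5 mg/kg ip, then α-MTM 250 mg/kg ip 17 h later, then the test drug ip 4 h after that. Catalepsy was scored by the rubber-stopper test (time to step off the stopper). At least four doses were used, with ≥8 mice per dose. ED50 was taken from a log-probit plot of percent responders against dose.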

[6] = tested on: Mus musculus; assay: Postural effect on caudectomized Swiss albino mouse assessed as time duration of asymmetric posture at 60.8 mg/kg, ip; assay type: functional; conditions: route intraperitoneal; procedure, shortened: as §1
[7] = tested on: Mus musculus; assay: Postural effect on caudectomized Swiss albino mouse assessed as latency to onset time of asymmetric postural effect at 30.4 mg/kg, ip; assay type: functional; conditions: route intraperitoneal; procedure, shortened: as §1
[8] = tested on: Mus musculus; assay: Postural effect on caudectomized Swiss albino mouse assessed as time duration of asymmetric posture at 30.4 mg/kg, ip; assay type: functional; conditions: route intraperitoneal; procedure, shortened: as §1
[9] = tested on: Mus musculus; assay: Postural effect on caudectomized Swiss albino mouse assessed as latency to onset time of asymmetric postural effect at 60.8 mg/kg, ip; assay type: functional; conditions: route intraperitoneal; procedure, shortened: as §1
[10] = tested on: Mus musculus; assay: Postural effect on caudectomized Swiss albino mouse assessed as latency to onset time of asymmetric postural effect at 29.9 mg/kg, ip; assay type: functional; conditions: route intraperitoneal; procedure, shortened: as §2
[11] = tested on: Mus musculus; assay: Postural effect on caudectomized Swiss albino mouse assessed as time duration of asymmetric posture at 59.8 mg/kg, ip; assay type: functional; conditions: route intraperitoneal
Procedure, shortened: (§3)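 Male Swiss albino Hale-Stoner mice given a right caudectomy by suction. The lesion counted as successful if the mice reacted to apomorphine 4 weeks later. Drug was given ip in 0.9% saline, up to 0.348 mmol/kg, to randomised groups of six, with 5-6 days before reuse. Onset and duration of asymmetric posture are reported as mean ± SE from six animals.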

[12] = tested on: Mus musculus; assay: Postural effect on caudectomized Swiss albino mouse assessed as time duration of asymmetric posture at 29.9 mg/kg, ip; assay type: functional; conditions: route intraperitoneal; procedure, shortened: as §2
[13] = tested on: Mus musculus; assay: Postural effect on caudectomized Swiss albino mouse assessed as latency to onset time of asymmetric postural effect at 59.8 mg/kg, ip; assay type: functional; conditions: route intraperitoneal; procedure, shortened: as §2
[14] = tested on: Mus musculus; assay: Postural effect on caudectomized Swiss albino mouse assessed as latency to onset time of asymmetric postural effect at 90.8 mg/kg, ip; assay type: functional, organism-based; parameters: dose 90.8 mg/kg; procedure, shortened: as §2
[15] = tested on: Mus musculus; assay: Postural effect on caudectomized Swiss albino mouse assessed as time duration of asymmetric posture at 25.4 mg/kg, ip; assay type: functional; conditions: route intraperitoneal; procedure, shortened: as §2
[16] = tested on: Mus musculus; assay: Postural effect on caudectomized Swiss albino mouse assessed as time duration of asymmetric posture at 50.8 mg/kg, ip; assay type: functional; conditions: route intraperitoneal; procedure, shortened: as §3
[17] = tested on: Mus musculus; assay: Postural effect on caudectomized Swiss albino mouse assessed as latency to onset time of asymmetric postural effect at 25.4 mg/kg, ip; assay type: functional; conditions: route intraperitoneal; procedure, shortened: as §2
[18] = tested on: Mus musculus; assay: Postural effect on caudectomized Swiss albino mouse assessed as latency to onset time of asymmetric postural effect at 50.8 mg/kg, ip; assay type: functional; conditions: route intraperitoneal; procedure, shortened: as §2
[19] = tested on: Mus musculus; assay: Postural effect on caudectomized Swiss albino mouse assessed as latency to onset time of asymmetric postural effect at 104.8 mg/kg, ip; assay type: functional, organism-based; parameters: dose 104.8 mg/kg; procedure, shortened: as §2
[20] = tested on: Mus musculus; assay: Postural effect on caudectomized Swiss albino mouse assessed as latency to onset time of asymmetric postural effect at 50 mg/kg, ip; assay type: functional; conditions: route intraperitoneal; procedure, shortened: as §2
[21] = tested on: Mus musculus; assay: Postural effect on caudectomized Swiss albino mouse assessed as time duration of asymmetric posture at 50 mg/kg, ip; assay type: functional; conditions: route intraperitoneal; procedure, shortened: as §3
[22] = tested on: Mus musculus; assay: Postural effect on caudectomized Swiss albino mouse assessed as time duration of asymmetric posture at 25 mg/kg, ip; assay type: functional; conditions: route intraperitoneal; procedure, shortened: as §2
[23] = tested on: Mus musculus; assay: Postural effect on caudectomized Swiss albino mouse assessed as latency to onset time of asymmetric postural effect at 25 mg/kg, ip; assay type: functional; conditions: route intraperitoneal; procedure, shortened: as §2
[24] = tested on: Mus musculus; assay: Postural effect on caudectomized Swiss albino mouse assessed as time duration of asymmetric posture at 22.6 mg/kg, ip; assay type: functional; conditions: route intraperitoneal; procedure, shortened: as §2
[25] = tested on: Mus musculus; assay: Postural effect on caudectomized Swiss albino mouse assessed as time duration of asymmetric posture at 45.2 mg/kg, ip; assay type: functional; conditions: route intraperitoneal; procedure, shortened: as §2
[26] = tested on: Mus musculus; assay: Postural effect on caudectomized Swiss albino mouse assessed as latency to onset time of asymmetric postural effect at 67.8 mg/kg, ip; assay type: functional; conditions: route intraperitoneal; procedure, shortened: as §2
[27] = tested on: Mus musculus; assay: Postural effect on caudectomized Swiss albino mouse assessed as time duration of asymmetric posture at 67.8 mg/kg, ip; assay type: functional; conditions: route intraperitoneal; procedure, shortened: as §3
[28] = tested on: Mus musculus; assay: Postural effect on caudectomized Swiss albino mouse assessed as latency to onset time of asymmetric postural effect at 45.2 mg/kg, ip; assay type: functional; conditions: route intraperitoneal; procedure, shortened: as §2
[29] = tested on: Mus musculus; assay: Postural effect on caudectomized Swiss albino mouse assessed as latency to onset time of asymmetric postural effect at 22.6 mg/kg, ip; assay type: functional; conditions: route intraperitoneal; procedure, shortened: as §2
[30] = tested on: Mus musculus; assay: Postural effect on caudectomized Swiss albino mouse assessed as time duration of asymmetric posture at 858 mg/kg, ip; assay type: functional; conditions: route intraperitoneal
[31] = tested on: Mus musculus; assay: Postural effect on caudectomized Swiss albino mouse assessed as latency to onset time of asymmetric postural effect at 858 mg/kg, ip; assay type: functional; conditions: route intraperitoneal
[32] = tested on: Mus musculus; assay: Postural effect on caudectomized Swiss albino mouse assessed as latency to onset time of asymmetric postural effect at 26.3 mg/kg, ip; assay type: functional, organism-based; parameters: dose 26.3 mg/kg; procedure, shortened: as §2
[33] = tested on: Mus musculus; assay: Postural effect on caudectomized Swiss albino mouse assessed as time duration of asymmetric posture at 105.1 mg/kg, ip; assay type: functional; conditions: route intraperitoneal; procedure, shortened: as §2
[34] = tested on: Mus musculus; assay: Postural effect on caudectomized Swiss albino mouse assessed as latency to onset time of asymmetric postural effect at 78.9 mg/kg, ip; assay type: functional; conditions: route intraperitoneal; procedure, shortened: as §2
[35] = tested on: Mus musculus; assay: Postural effect on caudectomized Swiss albino mouse assessed as latency to onset time of asymmetric postural effect at 92 mg/kg, ip; assay type: functional; conditions: route intraperitoneal; procedure, shortened: as §2
[36] = tested on: Mus musculus; assay: Postural effect on caudectomized Swiss albino mouse assessed as time duration of asymmetric posture at 78.9 mg/kg, ip; assay type: functional; conditions: route intraperitoneal; procedure, shortened: as §3
[37] = tested on: Mus musculus; assay: Postural effect on caudectomized Swiss albino mouse assessed as latency to onset time of asymmetric postural effect at 105.1 mg/kg, ip; assay type: functional; conditions: route intraperitoneal; procedure, shortened: as §2
[38] = tested on: Mus musculus; assay: Postural effect on caudectomized Swiss albino mouse assessed as latency to onset time of asymmetric postural effect at 52.6 mg/kg, ip; assay type: functional, organism-based; parameters: dose 52.6 mg/kg; procedure, shortened: as §2
[39] = tested on: Mus musculus; assay: Reversal of reserpine-induced catalepsy in Swiss albino (CD1) mouse at 0.348 mmol/kg, ip; assay type: functional, organism-based
[40] = tested on: Mus musculus; assay: Postural effect on caudectomized Swiss albino mouse assessed as time duration of asymmetric posture at 92 mg/kg, ip; assay type: functional; conditions: route intraperitoneal; procedure, shortened: as §3

Oc1ccc(CCNCCc2ccccc2)cc1O
Activity [1]: inactive

CCCCCN(CCCC)CCc1ccc(O)c(O)c1
Activity [2]: inactive

CN1CCc2cccc3c2[C@H]1Cc1ccc(O)c(O)c1-3.CN1CCc2cccc3c2[C@H]1Cc1ccc(O)c(O)c1-3.Cl.Cl.O [APOMORPHINE HYDROCHLORIDE]
Time [3]: 4.6 min
Time [4]: 12.8 min
ED50 [5]: 0.11 mg/kg

CCCN(CCCc1ccccc1)CCc1ccc(O)c(O)c1.Cl
Time [6]: 18.2 min
Time [7]: 7.6 min
Time [8]: 6.4 min
ED50 [5]: 9 mg/kg
Time [9]: 5.8 min

CCCCCN(C)CCc1ccc(O)c(O)c1.Cl
ED50 [5]: 46 mg/kg

Br.CCCN(CCC)C1CCc2cc(O)c(O)cc2C1 (configuration not stated)
Time [10]: 2.8 min
Time [11]: 31.5 min
ED50 [5]: 1.6 mg/kg
Time [12]: 17 min
Time [13]: 2 min

CCCCCNCCc1ccc(O)c(O)c1
Activity [14]: inactive

CCCN(CCc1ccc(O)c(O)c1)CC(C)C.Cl
Time [15]: 18 min
Time [16]: 39 min
Time [17]: 2.8 min
ED50 [5]: 7.4 mg/kg
Time [18]: 2.6 min

CCCCN(CCCC)CCc1ccc(O)c(O)c1
Activity [19]: inactive

CCCCN(CCC)CCc1ccc(O)c(O)c1.Cl
Time [20]: 3.7 min
Time [21]: 25.8 min
Time [22]: 6.4 min
ED50 [5]: 8.6 mg/kg
Time [23]: 3.7 min

CCCN(CC)CCc1ccc(O)c(O)c1.Cl
Time [24]: 2.3 min
Time [25]: 6.3 min
Time [26]: 3.6 min
Time [27]: 11.2 min
Time [28]: 3.2 min
ED50 [5]: 33 mg/kg
Time [29]: 3.2 min

N[C@@H](Cc1ccc(O)c(O)c1)C(=O)O [LEVODOPA]
Time [30]: 24 min
ED50 [5]: 248 mg/kg
Time [31]: 17.7 min

CCC(C)N(CCc1ccc(O)c(O)c1)C(C)CC.Cl (configuration not stated)
Activity [32]: inactive
Time [33]: 10.8 min
Time [34]: 1.8 min
Time [35]: 5.2 min
Time [36]: 7 min
Time [37]: 5 min
Activity [38]: inactive
Activity [39]: inactive
Time [40]: 7 min
